Laboratory results as given in ChEMBL document CHEMBL1773040, “Briarane diterpenes diminish COX-2 expression in human colon adenocarcinoma cells” (2011).
Active and inactive are the calls of the source. The rule behind the calls is not given here.

What was measured:
[1] = test system: Caco-2; experiment: Decrease in PMA-induced COX-2 mRNA expression in human Caco2 cells at 5 to 15 uM after 24 hrs by PCR analysis; type: functional, cell-based
[2] = test system: Caco-2; experiment: Cytotoxicity against human Caco2 cells assessed as decrease in cell viability at 30 uM after 24 hrs by trypan blue exclusion assay; type: functional
Summary of the method: (§1)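 Caco-2 cells kept in MEM with 10% heat-inactivated FBS, penicillin G and streptomycin at 37 C, 5% CO2. Compounds given from a 5 mg/mL DMSO stock; exponentially growing cells seeded in complete medium with compound for 24 h. Floating and adherent cells pooled, mixed with 0.4% trypan blue, and stained/unstained cells counted by hemacytometer. Each experiment run three times.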

[3] = test system: Caco-2; experiment: Cytotoxicity against human Caco2 cells assessed as decrease in cell viability at 5 to 30 uM after 24 hrs by trypan blue exclusion assay; type: functional, cell-based; summary of the method: as §1
[4] = test system: RAW264.7; experiment: Decrease in PMA-induced COX-2 mRNA expression in mouse RAW264.7 cells at 5 to 15 uM after 24 hrs by PCR analysis; type: functional, cell-based
Summary of the method: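 RAW 264.7 monolayers stimulated with PMA and co-incubated with compound (0–15 μM) for 24 h. Total RNA isolated; equal RNA amounts reverse-transcribed to cDNA. COX-2 fragments amplified by PCR: 94 C 3 min, then 35 cycles of 94 C 30 s, 56 C 1 min, 78 C 30 s. GAPDH served as reference.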

[5] = test system: Caco-2; experiment: Decrease in PMA-induced COX-2 mRNA expression in human Caco2 cells at 10 to 15 uM after 24 hrs by PCR analysis; type: functional, cell-based
[6] = test system: Caco-2; experiment: Cytotoxicity against human Caco2 cells assessed as decrease in cell viability at 20 uM after 24 hrs by trypan blue exclusion assay; type: functional; summary of the method: as §1
[7] = test system: Caco-2; experiment: Cytotoxicity against human Caco2 cells assessed as decrease in cell viability at 15 uM after 24 hrs by trypan blue exclusion assay; type: functional; summary of the method: as §1

Row | SMILES | Activity [1] | Activity [2] [%] | Activity [3] | Activity [4] | Activity [5] | Activity [6] [%] | Activity [7] [%]
1 | CC(=O)O[C@@H]1C[C@H](O)[C@@]2(C)C=C[C@@H](OC(C)=O)[C@@](C)(O)[C@@H]2[C@H](OC(C)=O)[C@]23O[C@@]2(C)C(=O)O[C@H]3/C=C\1C [BRIALALEPOLIDE A] | inactive | 50 | Dose-dependent effect | inactive | – | – | –
2 | CCCCCC(=O)O[C@@H]1C[C@H](O)[C@@]2(C)C=C[C@@H](OC(C)=O)[C@@](C)(O)[C@@H]2[C@H](OC(C)=O)[C@]23O[C@@]2(C)C(=O)O[C@H]3/C=C\1C [BRIALALEPOLIDE B] | – | – | Dose-dependent effect | Active | Active | 50 | –
3 | CCCCCCCC(=O)O[C@@H]1C[C@H](O)[C@@]2(C)C=C[C@@H](OC(C)=O)[C@@](C)(O)[C@@H]2[C@H](OC(C)=O)[C@]23O[C@@]2(C)C(=O)O[C@H]3/C=C\1C [BRIALALEPOLIDE C] | – | 75 | Dose-dependent effect | Active | Active | – | 50
